The source made the active and inactive calls. No cut-off for these calls is given here.
Columns and labels:
Alternaria brassicae = assay: Antimicrobial activity against Alternaria brassicae by disc diffusion method; format: functional
Outline: (§1)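 Disk diffusion assay run against a panel of two bacteria (Staphylococcus aureus, Escherichia coli) and four plant-pathogenic fungi (Alternaria brassicae, Fusarium oxysporum, Coniella diplodiella, Physalospora piricola). The positive control was chloramphenicol for the bacterial strains and amphotericin B for the fungal strains.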

Staphylococcus aureus = assay: Antimicrobial activity against Staphylococcus aureus by disc diffusion method; format: functional, organism-based; outline: as §1
Fusarium oxysporum = assay: Antimicrobial activity against Fusarium oxysporum by disc diffusion method; format: functional, organism-based; outline: as §1
[1] = tested on: Botryosphaeria berengeriana; assay: Antimicrobial activity against Physalospora pyricola by disc diffusion method; format: functional, organism-based; outline: as §1
Coniella diplodiella = assay: Antimicrobial activity against Coniella diplodiella by disc diffusion method; format: functional; outline: as §1
Escherichia coli = assay: Antimicrobial activity against Escherichia coli by disc diffusion method; format: functional, organism-based; outline: as §1
HepG2 = assay: Cytotoxicity against human HepG2 cells; format: functional, cell-based
MCF7 = assay: Cytotoxicity against human MCF7 cells; format: functional, cell-based
DU-145 = assay: Cytotoxicity against human DU145 cells; format: functional, cell-based
A549 = assay: Cytotoxicity against human A549 cells; format: functional, cell-based
MDA-MB-231 = assay: Cytotoxicity against human MDA-MB-231 cells; format: functional, cell-based
NCI-H460 = assay: Cytotoxicity against human NCI-H460 cells; format: functional, cell-based
SW1990 = assay: Cytotoxicity against human SW1990 cells; format: functional, cell-based

| SMILES | inhibition (Alternaria brassicae) | inhibition (Staphylococcus aureus) | inhibition (Fusarium oxysporum) | inhibition [1] | inhibition (Coniella diplodiella) | inhibition (Escherichia coli) | IC50 (HepG2) [µM] | IC50 (MCF7) [µM] | IC50 (DU-145) [µM] | IC50 (A549) [µM] | IC50 (MDA-MB-231) [µM] | IC50 (NCI-H460) [µM] | IC50 (SW1990) [µM] |
| --- | --- | --- | --- | --- | --- | --- | --- | --- | --- | --- | --- | --- | --- |
| COc1cc(/C=C/C(C)=C\C(C)=C\c2ccccc2)oc(=O)c1 | Active | Active | Active | Active | Active | Active |  |  |  |  |  |  |  |
| COc1cc(-c2cc(C)cc(C)c2-c2ccccc2)oc(=O)c1C [NIGERAPYRONE B] | Active | Active | Active | Active | Active | Active | 62 |  |  |  |  |  |  |
| COc1cc(/C=C/C(C)=C/C(C)=C\c2ccccc2)oc(=O)c1 | Active | Active | Active | Active | Active | Active |  |  |  |  |  |  |  |
| O=c1[nH]cc(F)c(=O)[nH]1 [FLUOROURACIL] |  |  |  |  |  |  | 109 | 31 | 3.3 | 52 | 59 | 8.5 |  |
| COc1cc(-c2cc(C)cc(C)c2-c2ccccc2)oc(=O)c1 | Active | Active | Active | Active | Active | Active |  |  |  |  |  |  |  |
| COc1cc(/C=C/C(C)=C/C(C)=C/c2ccccc2)oc(=O)c1 | Active | Active | Active | Active | Active | Active |  |  |  |  |  |  |  |
| COc1cc(/C=C/C(C)=C/C(C)=O)oc(=O)c1 | Active | Active | Active | Active | Active | Active |  |  |  |  |  |  |  |
| COc1cc(/C=C/C(C)=C/C(C)=O)oc(=O)c1C [NIGERAPYRONE D] | Active | Active | Active | Active | Active | Active | 81 | 121 |  | 81 |  |  |  |
| COc1cc(\C=C/C(C)=C/C(C)=C/c2ccccc2)oc(=O)c1 | Active | Active | Active | Active | Active | Active |  |  |  |  |  |  |  |
| COc1cc(/C=C/C(C)=O)oc(=O)c1C [NIGERAPYRONE E] | Active | Active | Active | Active | Active | Active | 86 | 105 | 86 | 43 | 48 | 43 | 38 |
| COc1cc(/C=C/C(C)=C/C(C)=C/c2ccccc2)oc(=O)c1C [ASNIPYRONE A] | Active | Active | Active | Active | Active | Active |  |  |  | 62 |  |  |  |

From ChEMBL document CHEMBL1821629, “Nigerapyrones A-H, α-pyrone derivatives from the marine mangrove-derived endophytic fungus Aspergillus niger MA-132” (J Nat Prod, 2011)
